Compound activity (PubChem)
Runt-CBFb FRET = Runt domain-CBFb interaction inhibition; Q01196+Q13951; inhibition, % at 20 µM; hit rate 0.46% among 220,000; AID 1496; Cerulean-Runt/Venus-CBFb FRET ratio 530/480, 1 h;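 active = inhibition over about 50% at 20 µM in the single-dose screen, limit read from the data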;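 note: 0% = DMSO wells and 100% = excess unlabeled CBFb competitor control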
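Assay system: Cerulean-tagged RUNX1 Runt domain (FRET donor) fusion protein / Amount: 100 nM each of Venus-CBFb and Cerulean-Runt domain / Medium: Tris buffer pH 7.5 with salts and BSA / Also added: Venus-CBFb 100 nM / Schedule: 1 h complex formation plus 1 h compound treatment, room temperature / Signal: FRET fluorescence / Read-out: loss of energy transfer signal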
14-3-3 Bad PPI = disrupts binding of bovine 14-3-3 zeta to phospho-Bad peptide; P63103; hit rate 0.71% among 220,000; TR-FRET 14-3-3zeta/Dy647-pBad peptide displacement, 1 h; inhibition, % at 21.7 µM;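 active = inhibition above about 70%, limit read from the data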;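 note: 0% = full 14-3-3 plus peptide FRET controls and 100% = background without 14-3-3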
Target sequence (P63103 whole entry, looked up): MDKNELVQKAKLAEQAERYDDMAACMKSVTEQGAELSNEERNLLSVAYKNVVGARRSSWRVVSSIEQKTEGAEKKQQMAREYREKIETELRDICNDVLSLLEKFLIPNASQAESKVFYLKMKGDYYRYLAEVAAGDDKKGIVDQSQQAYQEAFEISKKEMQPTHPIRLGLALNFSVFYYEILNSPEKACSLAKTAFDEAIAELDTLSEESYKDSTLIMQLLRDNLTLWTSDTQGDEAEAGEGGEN
Hck-Nef inh = human Hck-Nef kinase inhibition | P08631 | Recombinant Hck-YEEI plus Nef, Z-Lyte FRET kinase assay | inhibition, % at 20 µM | hit rate 0.68% among 220,000 | AID 463187;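 active = Hck-Nef kinase inhibition above about 50%, limit read from the data; inactive = inhibition below that limit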;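 note: 0% = DMSO with Hck plus Nef and 100% = Hck alone without Nef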
TbHK1 inh = blocks Trypanosoma brucei hexokinase 1 activity; recombinant TbHK1, G6PDH-coupled NADH A340; hit rate 0.11% among 220,000; inhibition, % at 10 µM;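 active = inhibition of 50% or more in the single-dose primary screen; inactive = inhibition below 50%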
RanGTP-Impb inh = inhibitors of RanGTP-importin-beta interaction, primary screen, biochemical, FRET, CFP-Ran, YFP-importin-beta, homogeneous; cell-free CFP-Ran/YFP-importin-beta FRET ratio; inhibition, % (test concentration not listed); hit rate 1.1% among 300,000; AID 2216;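 active = more than half of the replicate wells show a fall in the fluorescence ratio signal beyond about 16%, limit read from the data, passing the limit was not always enough; inconclusive = exactly half of the replicate wells pass the set limit; inactive = fewer than half of replicates pass the limit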;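 note: 0% = DMSO wells and 100% = Ran loaded with GDP instead of GTP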
Runt-SMMHC FRET = blocks binding of human RUNX1 Runt domain to CBFb-SMMHC. Cerulean-Runt/Venus-CBFb-SMMHC FRET ratio 530/480, 1 h. AID 1434. Q01196+Q13951. inhibition, % at 20 µM. hit rate 0.74% among 220,000;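 active = mean inhibition across duplicate retests at 20 µM reaching about 50%, limit read from the data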;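 note: 0% = DMSO wells and 100% = wells with excess untagged CBFb-SMMHC; inhibitors lower the FRET ratio by blocking Runt binding to CBFb-SMMHC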
YIC counter = counter-screen: alters YIC FRET probe signal. shares compounds with RanGTP-Impb inh. hit rate 40% among 1,000. IC50, µM. Purified YIC probe, intramolecular FRET ratio YFP/CFP;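 active = fitted half-maximal inhibitory concentration no more than tenfold above the top dose tested; inconclusive = flat fit with 30 to 70% activity, or poor fit; inactive = half-maximal concentration beyond tenfold above the top dose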
Starred values were filed as active, the others as inactive; ? = inconclusive; / = no result given. Most compounds without a hit are left out; they make up all but 2.2% or so of the library.

SMILES	Runt-CBFb FRET	14-3-3 Bad PPI	Hck-Nef inh	TbHK1 inh	RanGTP-Impb inh	Runt-SMMHC FRET	YIC counter
O=C(CN1C(=O)NC2(CCCCC2)C1=O)Nc1ccccc1N1CCCC1	/	/	/	/	2	/	/
Cc1cc(NCCN(C)C)n2nc(-c3cccs3)cc2n1	4	7	6	-13	17*	7	24*
Cc1ccc(S(=O)(=O)N2CCCN(c3nc4cc(C)ccc4cc3C#N)CC2)cc1	8	-22	0	-4	32*	48	28*
CCCN1CC(O)=C(C#N)C1=O	0	13	12	2	24*	1	>50
N=c1oc2ccccc2cc1-c1nc(-c2ccc(Cl)cc2)cs1	-46	10	-1	-7	17*	-150	32*
CCOC(=O)C/C(=N\Nc1ncnc2ccccc12)c1ccccc1	/	/	/	/	23*	/	>50
Cc1c(OCC(=O)NCc2ccncc2)ccc2c3c(c(=O)oc12)CCC3	/	/	/	/	17*	/	>50
COC(=O)c1scc(C)c1NC(=O)c1ccccc1F	/	/	/	/	1	/	/
CCC1CCCCN1C(=O)COc1cccc2c1CCN(C)C2=O (stereo not given)	0	-13	-36	-7	18*	-1	>50
Cc1ccccc1/C=N/n1c(-c2cc(-c3ccccc3)n[nH]2)n[nH]c1=S	10	15	10	-17	4	31	/
Cc1nc(NC(=O)c2ccccc2)sc1-c1csc(NCc2ccccc2)n1	9	-13	0	-15	-2	5	/
Cc1sc2ncn(CC(=O)NCCCC(=O)N3CCC(C)CC3)c(=O)c2c1C	/	/	/	/	1	/	/
Cc1ccc(C(C)C)c(OC(=O)/C=C/c2ccccc2)c1	-2	-10	1	-11	-3	-5	/
COCc1cc(CN2CCN(C)CC2)c(O)c2ncccc12	0	-12	4	3	26*	-14	>50
CN(Cc1ccccc1)c1ccc(N2C(=O)CCCC2=O)cc1[N+](=O)[O-]	-3	-4	4	29	2	-15	/
COc1ccc(-c2oc3cc(O)c(OC)c(O)c3c(=O)c2OC)cc1	1	-1	37	-36	0	0	/
COCCCNC(=O)/C(C#N)=C/c1c(N2CCN(c3cccc(Cl)c3)CC2)nc2c(C)cccn2c1=O	/	/	/	/	6	/	/
CC(C)CCNC(=O)C(c1ccco1)N(Cc1ccc(F)cc1)C(=O)c1snc(C(N)=O)c1N (stereo not given)	-2	-3	6	-6	29*	0	>50
O=C(N/N=C/c1ccc(OC(=O)c2ccco2)cc1)c1ccc[n+]([O-])c1	/	/	/	/	2	/	/
CN1C(=O)C(O)(C2COC(C)(C)CC2=O)c2ccccc21 (stereo not given)	0	-12	0	-13	-2	1	/
O=C(O)CC(c1cccc2ccccc12)n1cccc1 (stereo not given)	3	-6	-2	12	-2	5	/
O=C(NNC(=O)c1csc(N2CCOCC2)n1)c1cccnc1	/	/	/	/	-5	/	/
CCOC(=O)c1cc2c(ccn2C)n1CC(=O)N1CCC(Cc2ccccc2)CC1	36	-7	-6	-1	-1	-13	/
Cc1c(C#N)c(NC(=O)CCl)n(Cc2ccccc2)c1C	-3	-8	22	1	23*	0	>50
CC(C)N1CCc2c(sc(NC(=O)c3nc4ccccc4s3)c2C(N)=O)C1	9	-11	24	-2	0	33	/
SMILES	Runt-CBFb FRET	14-3-3 Bad PPI	Hck-Nef inh	TbHK1 inh	RanGTP-Impb inh	Runt-SMMHC FRET	YIC counter
COC(=O)Cn1c(=O)c2c(nc3n2CCCN3CCc2ccccc2)n(C)c1=O	/	/	/	/	25*	/	>50
CC1CN(Cc2cc(=O)oc3cc(O)ccc23)CC(C)O1 (stereo not given)	/	/	/	/	19*	/	16*
O=c1[nH]c2c(s1)C(c1ccc(O)cc1)C1C3CCC(C3)C1S2 (stereo not given)	16	5	1	0	-2	11	/
CC(C)Sc1nnc(CNC(=O)C23CC4CC(CC(C4)C2)C3)n1C1CCCCC1	-8	-7	0	-6	20*	-6	>50
COc1ccc(N2C(=O)c3ccccc3NC2c2cccnc2)cc1 (stereo not given)	0	-7	41	-9	16*	3	>50
NNc1nc2sc3c(c2c(=O)n1C1CCCCC1)CCN(Cc1ccccc1)C3	74*	-12	0	-19	28*	54*	0.92*
